Laboratory results published in ChEMBL document CHEMBL1129631, “Synthesis and evaluation of aryl-substituted N-(arylethyl)-N-methyl-2-(1-pyrrolidinyl)ethylamines and corresponding arylacetamides for sigma receptor affinity” (J Med Chem, 1996).

Columns and labels:
[1] = biological target: Sigma 2 receptor; experiment: Displacement of [3H]-DTG from Sigma opioid receptor type 2 in rat liver membrane; format: cell membranes
Procedure, shortened: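 Liver membranes from male Sprague-Dawley rats (160 μg protein) with 5 nM [3H]DTG plus 1 μM dextralorphan masking σ1 sites. Twelve ligand concentrations (0.05–10 000 nM or 0.5–100 000 nM), 50 mM Tris-HCl pH 8.0, 120 min, 25 °C. Nonspecific binding by 10 μM haloperidol. Filtration and counting. Ki from IC50 by Cheng–Prusoff; 2–3 experiments ± SEM.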

[2] = biological target: Sigma non-opioid intracellular receptor 1 (Cavia porcellus) (UniProt Q60492); experiment: Relative affinity for sigma-1 compared to sigma-2 type receptors
Sequence of Sigma non-opioid intracellular receptor 1 (Cavia porcellus) (Q60492 whole entry, looked up): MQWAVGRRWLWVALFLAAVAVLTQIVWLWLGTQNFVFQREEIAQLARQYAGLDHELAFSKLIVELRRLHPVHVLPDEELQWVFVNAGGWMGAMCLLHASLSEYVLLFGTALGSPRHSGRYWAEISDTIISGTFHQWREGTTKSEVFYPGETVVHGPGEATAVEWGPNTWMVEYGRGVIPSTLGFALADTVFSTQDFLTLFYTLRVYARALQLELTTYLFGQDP

Compound	Ki [1] [nM]	Ratio [2]
COc1cccc(CC(=O)N(C)CCN2CCCC2)c1	1110	2.8
CN(CCc1ccccc1[N+](=O)[O-])CCN1CCCC1	311	0.02
CN(CCN1CCCC1)C(=O)Cc1cccc([N+](=O)[O-])c1	539	3
CN(CCN1CCCC1)C(=O)Cc1ccc([N+](=O)[O-])cc1	596	1.5
CN(CCN1CCCC1)C(=O)Cc1ccccc1[N+](=O)[O-]	1490	0.49
COc1ccc(CC(=O)N(C)CCN2CCCC2)cc1	1220	1.8
COc1ccccc1CC(=O)N(C)CCN1CCCC1	3170	

More lines, now with the values ahead:

Ki [1] [nM]	Ratio [2]	Compound
640	0.45	CN(CCc1ccccc1N)CCN1CCCC1
95.2	0.07	CN(CCc1cccc([N+](=O)[O-])c1)CCN1CCCC1
256	0.12	COc1ccc(CCN(C)CCN2CCCC2)cc1
209	0.11	COc1cccc(CCN(C)CCN2CCCC2)c1
62.7	0.07	CN(CCc1ccc([N+](=O)[O-])cc1)CCN1CCCC1
2240	0.26	CN(CCc1cccc(N)c1)CCN1CCCC1
974	0.28	CN(CCc1ccc(N)cc1)CCN1CCCC1
144	0.11	COc1ccccc1CCN(C)CCN1CCCC1
